35 compounds from PubChem BioAssay AID1381 (University of Pittsburgh Molecular Library Screening Center, 2008) can be followed below.

The structures appear in SMILES notation. The campaign covered roughly 220,000 compounds. About 1,000 (0.45%) were called active.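 The calls were made as follows: active = plate z-score of nuclear minus cytoplasmic receptor signal below a set negative limit, without overly bright fluorescence or cell loss (cut at about -3.5 in these data, passing the limit was not always enough); inactive = the rest, inconclusive results apart.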 The full list was thinned out, with actives kept by preference.

This experiment can be described thus: inhibitors of GR-EGFP nuclear translocation, primary screen, dynein cargo transport inhibitor project, imaging, high-content, 3617.4 mouse cells (AID 1381). The settings on record: stimulated with dexamethasone, 1 µM. The method, boiled down: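 medium = tetracycline-free induction medium containing charcoal-stripped FBS | also added = 1.0 µM final dexamethasone stimulus | schedule = 48 h induction, 1 h compound, 30 min dex at 37 °C | technique = fixed, Hoechst-stained cells imaged at 10x for EGFP | measure = GR-EGFP nuclear translocation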

The mark [1] stands for this setting: measured here: cell count per field, at 50 µM.
[2] abbreviates: measured here: cytoplasmic GR-EGFP intensity, at 50 µM, stronger effect = higher value.
[3] abbreviates: measured here: nuclear GR-EGFP intensity, at 50 µM, stronger effect = lower value.
Setting [4] is: measured here: cell count per field, at 20 µM.
Where [5] appears, read: measured here: cytoplasmic GR-EGFP intensity, at 20 µM, stronger effect = higher value.
Where [6] appears, read: measured here: nuclear GR-EGFP intensity, at 20 µM, stronger effect = lower value.

Turning to `Cc1ccc(-c2cc(C(=O)NCC3CCCO3)c3ccccc3n2)o1` (stereo not given), the z-score is -4.29 (active) (at 50 µM, stronger effect = lower value); 0.456 under setting [1]; 0.668 under setting [2]; -1.96 under setting [3].
With `COc1cc2c(cc1OC)C(Nc1ccc(S(N)(=O)=O)cc1)=NC(C)(C)C2`, the z-score reads like this: (at 20 µM, stronger effect = lower value) 0.371 (inactive); under setting [4], 0.476; under setting [5], -0.265; under setting [6], 0.242.
The like results for `CC(Nc1ccccc1)c1cccnc1` (stereo not given) were, in that order, -0.716 (inactive), 0.0401, -0.305 and -0.598.
Taken in the same sequence, the figures for `COC(=O)C(C(=O)Nc1cccc(Cl)c1C)C1CCCC1` (stereo not given) were 0.289 (inactive), 0.616, 0.0155 and -0.208.
Taken in the same sequence, the figures for `O=C(NCCCN1CCCCC1)c1ccc2c(c1)NC(=O)C(N1CCOCC1)S2` (stereo not given) were 0.104 (inactive), -0.224, -0.224 and -0.851.
As for `COc1ccc(-c2cc(C(F)(F)F)nc(SCC(=O)Nc3ccc4c(c3)OCO4)n2)cc1OC`, the z-score is -0.345 (inactive) (at 20 µM, stronger effect = lower value); 0.664 under setting [4]; -0.302 under setting [5]; -0.551 under setting [6].
For `CN1CCN(C(=O)/C(=C\c2cccs2)NC(=O)c2cccs2)CC1`, the z-score was -0.757 (inactive) (at 20 µM, stronger effect = lower value); 1.17 under setting [4]; -0.214 under setting [5]; -0.212 under setting [6].
For the compound `Cc1ccc(NC(=O)c2cc(-c3ccc(C)o3)nc3ccccc23)nc1`, the z-score is, setting by setting: (at 50 µM, stronger effect = lower value) -3.31 (inactive); under setting [1], -0.441; under setting [2], 0.617; under setting [3], -1.89.
The like results for `Cc1ccc(Cn2c(C)nc3c(c2=O)c2nc4ccccc4nc2n3Cc2ccco2)cc1` were, in that order, -4.55 (active), -0.433, 0.482 and -1.83.
In the case of `O=C(Nc1ccc(F)cc1)C1CCN(C(=O)c2ccc([N+](=O)[O-])cc2)CC1`, the z-score was -0.907 (inactive) (at 20 µM, stronger effect = lower value); 0.228 under setting [4]; 0.208 under setting [5]; -0.321 under setting [6].
As to `CCOC(=O)C1=C(CC)OC(N)=C(C#N)C1c1ccc(F)cc1F` (stereo not given), the z-score reads like this: (at 20 µM, stronger effect = lower value) -3.05 (inactive); under setting [4], -0.462; under setting [5], 0.472; under setting [6], -1.28.
For `CCc1c(SCCC(=O)O)nc2ccccc2c1C`, the z-score reads like this: (at 20 µM, stronger effect = lower value) -0.704 (inactive); under setting [4], 0.903; under setting [5], -0.252; under setting [6], -0.0559.
Taken in the same sequence, the figures for `Brc1ccc2c(c1)[C@H]1OCC[C@H]1[C@@H](c1cccs1)N2` were 1.51 (inactive), -1.61, -0.149 and 1.53.
As for `CCOc1ccc(C(=O)NC2CCN(CC(=O)NCc3cccs3)CC2)cc1`, the z-score was -1.07 (inactive) (at 20 µM, stronger effect = lower value); -0.199 under setting [4]; -0.19 under setting [5]; -0.737 under setting [6].
Consider `Cc1c(Cl)cccc1NC(=O)CC1SC(=NCC2CCCO2)NC1=O` (stereo not given), for which the z-score (at 20 µM, stronger effect = lower value) was -0.0448 (inactive); the z-score under setting [4] was -0.163; the z-score under setting [5] is -0.258; the z-score under setting [6] is 0.413.
Turning to `O=[N+]([O-])c1ccc(NCCCN2CCOCC2)c(Cl)c1`, the z-score by setting is: (at 20 µM, stronger effect = lower value) 0.346 (inactive); under setting [4], -0.149; under setting [5], 0.0336; under setting [6], 0.676.
`Cc1nc(-c2ccccc2)sc1C(=O)/C=C/c1ccccc1`: the z-score (at 20 µM, stronger effect = lower value) was -2.15 (inactive); the z-score under setting [4] was 0.685; the z-score under setting [5] is -0.0664; the z-score under setting [6] was found to be -0.902.
Consider `Cc1cccc(Oc2c([N+](=O)[O-])c(=O)n(C)c3ccccc23)c1`, for which the z-score is, setting by setting: (at 20 µM, stronger effect = lower value) -4.31 (active); under setting [4], 0.72; under setting [5], 0.943; under setting [6], -2.29.
For `CCOC(=O)CN(Cc1ccc(OC)c(OC)c1)S(=O)(=O)c1ccc(OC)cc1`, the z-score is, setting by setting: (at 20 µM, stronger effect = lower value) -0.369 (inactive); under setting [4], 0.666; under setting [5], -0.0278; under setting [6], 0.0349.
Taken in the same sequence, the figures for `C/C(CC(=O)Nc1cccc(C(F)(F)F)c1)=N\NC(=O)C(=O)NCC(C)C` were -0.981 (inactive), 0.594, -0.237 and -0.369.
The like results for `O=C(CC(NC(=O)c1ccccc1)c1ccccc1)Nc1ccc(F)c(F)c1` (stereo not given) were, in that order, -0.729 (inactive), 0.477, -0.215 and -0.567.
Taken in the same sequence, the figures for `Cc1cc(-c2n[nH]c(=S)n2/N=C/C(Br)=C/c2ccccc2)n[nH]1` were -4.43 (active), -1.17, 0.939 and -2.57.
As to `O=C(Nc1ccc(N2CCOCC2)cc1)c1ccc2c(c1)OCO2`, the z-score (at 20 µM, stronger effect = lower value) was 1.56 (inactive); the z-score under setting [4] is -0.797; the z-score under setting [5] is -0.257; the z-score under setting [6] is 0.727.
Taken in the same sequence, the figures for `Nc1ccccc1SCc1cc([N+](=O)[O-])cc2c1OCOC2` were -0.839 (inactive), 0.822, 3.91 and 0.0233.
As for `Cn1c2ccccc2c(=O)c2c(O)cccc21`, the z-score is, setting by setting: (at 20 µM, stronger effect = lower value) -0.39 (inactive); under setting [4], 0.337; under setting [5], -0.342; under setting [6], -0.208.
For `Cc1ccc(CN2CCN(Cc3ccc(OCCO)cc3)CC2CCO)o1` (stereo not given), the z-score is, setting by setting: (at 20 µM, stronger effect = lower value) 0.361 (inactive); under setting [4], 0.953; under setting [5], -0.289; under setting [6], -0.03.
The like results for `O=C(CCCOc1ccccc1)NCc1ccco1` were, in that order, 0.563 (inactive), -0.922, -0.00359 and 0.541.
The like results for `CC(=O)NC1(c2ccc(F)cc2)CCN(C(=O)c2c(F)cccc2F)CC1` were, in that order, -0.575 (inactive), 1.07, -0.235 and -0.241.
Taken in the same sequence, the figures for `Cc1cccc(OP(=O)(Nc2c(C)n(C)n(-c3ccccc3)c2=O)Oc2cccc(C)c2)c1` were 1.6 (inactive), -1.31, -0.218 and 1.25.
Take `CCN(CC)c1ccc2oc(=O)c(C)nc2c1`: the z-score was -4.98 (active) (at 50 µM, stronger effect = lower value); 0.102 under setting [1]; 1.35 under setting [2]; -2.69 under setting [3].
For the compound `Nc1ncnc(Nc2cccc(Cl)c2Cl)n1`, the z-score runs as follows: (at 20 µM, stronger effect = lower value) -1.6 (inactive); under setting [4], 0.756; under setting [5], -0.225; under setting [6], -1.2.
Taken in the same sequence, the figures for `COC(=O)c1cc(C(=O)N(Cc2ccccc2)c2ccccn2)cc([N+](=O)[O-])c1` were -0.154 (inactive), -0.0688, -0.223 and -0.31.
Taken in the same sequence, the figures for `Cc1c(C#N)c(NC(=O)c2ccccc2)n(Cc2ccccc2)c1C` were -0.291 (inactive), 0.341, -0.155 and -0.456.
Turning to `O=c1[nH]c(N2CCN(Cc3ccc4c(c3)OCO4)CC2)nc2c1CCCC2`, the z-score (at 20 µM, stronger effect = lower value) was -1.03 (inactive); the z-score under setting [4] is 2.27; the z-score under setting [5] is -0.309; the z-score under setting [6] was -0.0483.
The like results for `CC1C/C(=N/NC(=O)c2cccs2)CC(C)(C)C1` (stereo not given) were, in that order, -1.02 (inactive), 0.142, -0.107 and -0.387.
